# Source: PubChem BioAssay
# An excerpt weighted towards active compounds, which were near 3.7% of everything screened.
# KCNK9 block – inhibitors of human KCNK9 two-pore domain potassium channel | Q9NPC2 | B-score at 10 µM | HEK293 KCNK9, FluxOR thallium flux fluorescence; active compounds read low | 310,000 compounds, 1.2% hits;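 active = ratio B-score over 3 SD below the library mean, with starting fluorescence within 5 SD of its mean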;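 note: negative B-score means less thallium flux so channel inhibition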
# Target sequence (Q9NPC2 whole entry, looked up, the tested form may be a part): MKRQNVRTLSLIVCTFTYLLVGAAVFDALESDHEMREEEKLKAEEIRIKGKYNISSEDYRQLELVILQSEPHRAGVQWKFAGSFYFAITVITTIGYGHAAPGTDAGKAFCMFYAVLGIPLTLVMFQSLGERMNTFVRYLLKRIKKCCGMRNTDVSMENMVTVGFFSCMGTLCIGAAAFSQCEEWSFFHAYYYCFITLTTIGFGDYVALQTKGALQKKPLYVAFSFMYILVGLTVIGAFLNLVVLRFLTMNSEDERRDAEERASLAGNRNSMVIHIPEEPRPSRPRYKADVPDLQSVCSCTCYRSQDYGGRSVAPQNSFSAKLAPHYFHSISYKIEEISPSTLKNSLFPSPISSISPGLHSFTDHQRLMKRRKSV
# KCNQ1 block – blocks the human KCNQ1 potassium channel; CHO-K1 KCNQ1, FluxOR thallium flux fluorescence; active compounds read high; 310,000 compounds, 1.3% hits; AID 2642; B-score at 10 µM; P51787;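 active = compounds whose thallium flux B-score, printed positive for inhibition, exceeds three library SD while starting fluorescence stays within three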;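 note: channel opened by potassium depolarization with thallium stimulus after 20 min compound exposure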
# KCNK3 block – human KCNK3 channel inhibition, primary screen | O14649 | CHO-KCNK3 thallium flux, FluxOR fluorescence; active compounds read low | B-score at 10 µM | 340,000 compounds, 0.84% hits;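 active = B-score under library mean minus 4 SD, starting fluorescence ratio at most library mean plus 5 SD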;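 note: more negative B-score means stronger inhibition of thallium flux through KCNK3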
# Kir21 inh – inhibitors of mouse Kir2.1 inward-rectifier potassium channel; HEK293-Kir2.1, FluxOR thallium flux fluorescence; active compounds read low; B-score at 10 µM; 310,000 compounds, 0.85% hits;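 active = fluorescence ratio B-score at or below minus 3 SD of library scores, with starting-brightness B-score within 2 SD, cut at about -4.2 in these data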;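 note: channel flux triggered by added potassium and thallium sulfate stimulus; B-score of peak minus minimum fluorescence over baseline after thallium stimulus; more negative B-score means stronger Kir2.1 block with less thallium influx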
# KCNQ1 pot – human KCNQ1 channel potentiation or activation. B-score at 10 µM. CHO-K1 KCNQ1, thallium flux FluxOR fluorescence; active compounds read high. 310,000 compounds, 0.35% hits. P51787;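 active = fluorescence ratio B-score, a plate-corrected score, at least three library SD, with initial intensity B-score within 5 SD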
#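 System: Stable KCNQ1 CHO-K1 line | Incubation: 90 min dye loading and 20 min compound exposure, both at room temperature | Measure: Ratio B score | Medium: Assay buffer for compound exposure, DMSO matched across wells | Compound dosing: Single-concentration screen | Probe or stimulus: K+/Tl+ depolarizing stimulus | Measured by: Kinetic FluxOR fluorescence, 10 s baseline plus 110 s post-stimulus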
# hERG protect – compounds protecting human hERG from proarrhythmic drug block; CHO-hERG, FluxOR thallium flux, dofetilide IC70 present; activation (rescue from dofetilide block), less the hit threshold, % at 10 µM; 310,000 compounds, 0.51% hits; AID 1511;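 active = activation above the mean of controls blocked by dofetilide plus 5 SD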;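 note: thallium influx through hERG after potassium depolarization seen as dye fluorescence rise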
# Active calls of the source: *; i = inactive; . = no result given.
SMILES,KCNK9 block,KCNQ1 block,KCNK3 block,Kir21 inh,KCNQ1 pot,hERG protect
CC(C)C[C@@H](CN)NC(=O)c1nc[nH]c1C(=O)N[C@@H](CC(C)C)C(=O)CNC[C@H](C)NC(=O)c1nc[nH]c1C(=O)N[C@@H](C)C(=O)O,.,.,i,.,.,.
CN(c1ccccc1)S(=O)(=O)c1cccc(NC(=O)CSc2nccc(=O)[nH]2)c1,.,.,-9.8*,.,.,.
Cc1ccc(NC(=O)NCc2ccccn2)cc1,i,i,i,-2.9,i,9.3*
COCCNC(=O)CNC(=S)N(CCCN1CCOCC1)Cc1cccs1,i,i,i,0.17,i,-11
COc1ccc(N(CC(=O)NCc2ccccc2)S(=O)(=O)c2c(C)n[nH]c2C)cc1,i,i,i,0.03,i,-10
CC(C)OC(=O)/C(=C/c1ccc2c(c1)c1ccccc1n2C)NC(=O)c1ccccc1,-7.6*,i,i,0.35,i,-4
CC(C)NC(=O)NC(=O)COC(=O)c1cc[n+]([O-])cc1,i,i,i,-0.19,i,-1
COc1ccc(NC(=O)CSc2nc3ccccc3c(=O)n2CCCN2CCCCC2)c(OC)c1,i,i,i,-6.1*,i,-6
Cc1ccc(S(=O)(=O)Oc2ccccc2/C=N/Nc2ccc(C(=O)O)cc2)cc1,i,i,i,1.2,i,-4
CC(Sc1n[nH]c(=O)n1Cc1ccccc1)C(=O)NCC1CCCO1 (stereo not given),.,.,i,.,.,.
COc1ccccc1CNS(=O)(=O)CCNCCc1ccccc1,.,.,i,.,.,.
C[C@@H](NS(=O)(=O)c1cc(Cl)ccc1F)[C@H](O)c1ccccc1,.,.,i,.,.,.
O=C(COc1ccc2ccccc2c1)Nc1cccnc1Cl,i,i,i,-1.8,i,-3
CC(/C=N/n1c(-c2cc(C)[nH]n2)n[nH]c1=S)=C\c1ccco1,i,i,i,0.07,i,-7
CC(C)OC(=O)/C(=C\c1ccc2c(c1)c1ccccc1n2C)NC(=O)c1ccccc1,-7.9*,i,i,-1.5,i,-8
COc1ccc(Cl)cc1C(=O)NNC(=O)c1cc2ccccc2o1,.,.,i,.,.,.
O=C(c1ccc(S(=O)(=O)N2CCCC2)cc1)N1CCN(c2cccc(Cl)c2)CC1,i,i,i,0.74,9*,-12
CC1CCN(C(=O)CSc2ccc(-c3ccc(F)cc3)nn2)CC1,i,i,i,1.3,i,-10
CC(=O)Nc1cccc(NC(=O)Nc2ccc(C)c(Cl)c2)c1,i,i,i,2,i,0
Cc1cc(C)c(Cn2cnc(-c3ccc([N+](=O)[O-])cc3)c2)c(C)c1,i,6*,i,-1.7,i,-10
C=CCn1c(O)c(N=NC(=S)Nc2cccc(OC)c2)c2ccccc21,i,i,i,-1.9,8*,25*
CCOC(=O)C1=C(CSc2nc(-c3ccncc3)ccc2C#N)OC(N)=C(C#N)C1c1ccc(OC)cc1 (stereo not given),-7.9*,i,i,-0.18,i,-12
CCOC(=O)c1nnn(-c2nonc2N)c1-c1ccccc1Cl,i,i,i,-4.9*,i,-13
COCCNC(=O)C(c1ccncc1)N(C(=O)Cn1nnc2ccccc21)c1ccc(OC)cc1 (stereo not given),i,i,i,-0.88,i,5.0*
Cc1[nH]n2c(=O)cc(C(C)(C)C)nc2c1-c1ccccc1,i,i,i,-1.5,15*,8.6*
SMILES,KCNK9 block,KCNQ1 block,KCNK3 block,Kir21 inh,KCNQ1 pot,hERG protect
N#CC1=C(N)NC(SCC(=O)Nc2ccccc2)=C(C#N)C12CCCC2,i,10*,i,1.1,i,-15
CC(=O)c1c(C)nn(-c2ccccc2)c1C,i,i,i,-0.64,i,-11
Cc1sc2nc(SCc3ccccc3)n(Cc3ccco3)c(=O)c2c1C,i,i,i,-0.65,i,-7
Fc1cccc2sc(Nc3nc4cc5c(cc4s3)OCO5)nc12,i,i,i,0.95,i,13*
CC1CCN(c2ccccc2NC(=O)c2ccc(C#N)cc2F)CC1,i,i,i,-0.11,i,-8
O=C1/C(=C/c2cccs2)CCC/C1=C\c1cccs1,i,i,i,0.02,i,-12
CC(=O)c1cccc(OCC(O)CNCCc2ccc(Cl)cc2)c1 (stereo not given),i,i,i,-3.5,i,-2
CN(CC(=O)Nc1ccccc1Br)C(=O)c1ccccc1OCc1ccc(Cl)cc1,.,.,i,.,.,.
CCOC(=O)c1c(-c2ccc(C)o2)csc1NC(=O)COC(=O)c1cccs1,-6.7*,i,i,-1.5,i,-24
CN1C(=O)C2(Nc3ccccc3-c3nc4ccccc4n32)c2ccccc21 (stereo not given),i,i,i,-0.25,i,-5
COc1cc(S(=O)(=O)Nc2ccccc2)ccc1N=Cc1c(C)[nH]n(-c2ccc(C)cc2)c1=O,-9.6*,i,.,-1.2,i,-3
CSc1ccc2c(c1)C(N1CCN(C)CC1)Cc1ccccc1S2 (stereo not given),i,i,i,-7.9*,i,-25
Cc1ccc(Cl)cc1NC(=S)NCCCSC1CCCCC1,i,8*,i,-0.82,i,-14
CCN1C(=S)N[C@@H](c2cccs2)C(C(=O)OC)=C1C,i,i,i,-0.57,i,-9
O=C(O)CC(C(=O)O)c1ccc(OCCCCOc2ccc(C(CC(=O)O)C(=O)O)cc2)cc1 (stereo not given),i,i,i,1.1,i,-9
CCOC(=O)c1c(-c2ccc(C)o2)csc1N,i,i,i,-0.53,i,-9
Cc1cc(NC(=O)c2cc(-c3ccncc3)nc3ccccc23)ccc1Br,.,.,-13*,.,.,.
O=[N+]([O-])c1ccc(NCc2ccc(Cl)cc2)nc1,i,i,i,1.9,i,-8
O=C(/C=C/c1ccc([N+](=O)[O-])cc1)OCC(=O)N1c2ccccc2Sc2ccccc21,i,i,i,-0.45,i,-10
O=C(CSc1ccc(-c2ccccc2)nn1)N1CCCCC1,i,i,i,-0.13,i,40*
Cc1cc(C)n(CCNC(=O)c2ccco2)n1,i,i,i,2.7,i,-6
COc1ccc(CCC(=O)OCC(=O)N(CC(C)C)c2c(N)n(Cc3ccccc3)c(=O)[nH]c2=O)cc1,i,i,i,1.4,i,-10
CC(C)(C)c1nnc(NC(=O)c2cc(-c3ccccc3)nc3ccccc23)s1,i,6*,i,0.44,i,-17
c1ccc(-c2csc3ncnc(NCc4ccccn4)c23)cc1,i,i,i,-2.5,i,-24
FC(F)(F)c1cccc(NC(=S)NNC(=S)Nc2cccc(C(F)(F)F)c2)c1,i,i,.,1.6,i,-2
CCOc1nc(OCC)c2[nH]c(C(=O)O)c(Br)c2n1,.,.,i,.,.,.
